Laboratory results reported in article PMC4547362 (Molecular cancer therapeutics, 2015).
Where two headings read alike, the source gives them in different places.

Key:
Stat5a/b [1] = assay: Stat5a/b activation and transcriptional activity, side-by-side with IST5-002; assay type: cell-based
Stat5a [2] = target: T1, Stat5a (Homo sapiens, UniProt P42229); assay: Stat5a luciferase reporter gene assay; assay type: cell-based; details: read-out: IC50, transcriptional activity of Stat5a; PC-3 cells, β-casein-luciferase, hPrl 10 nM 16 h
T1 sequence (P42229 1-794): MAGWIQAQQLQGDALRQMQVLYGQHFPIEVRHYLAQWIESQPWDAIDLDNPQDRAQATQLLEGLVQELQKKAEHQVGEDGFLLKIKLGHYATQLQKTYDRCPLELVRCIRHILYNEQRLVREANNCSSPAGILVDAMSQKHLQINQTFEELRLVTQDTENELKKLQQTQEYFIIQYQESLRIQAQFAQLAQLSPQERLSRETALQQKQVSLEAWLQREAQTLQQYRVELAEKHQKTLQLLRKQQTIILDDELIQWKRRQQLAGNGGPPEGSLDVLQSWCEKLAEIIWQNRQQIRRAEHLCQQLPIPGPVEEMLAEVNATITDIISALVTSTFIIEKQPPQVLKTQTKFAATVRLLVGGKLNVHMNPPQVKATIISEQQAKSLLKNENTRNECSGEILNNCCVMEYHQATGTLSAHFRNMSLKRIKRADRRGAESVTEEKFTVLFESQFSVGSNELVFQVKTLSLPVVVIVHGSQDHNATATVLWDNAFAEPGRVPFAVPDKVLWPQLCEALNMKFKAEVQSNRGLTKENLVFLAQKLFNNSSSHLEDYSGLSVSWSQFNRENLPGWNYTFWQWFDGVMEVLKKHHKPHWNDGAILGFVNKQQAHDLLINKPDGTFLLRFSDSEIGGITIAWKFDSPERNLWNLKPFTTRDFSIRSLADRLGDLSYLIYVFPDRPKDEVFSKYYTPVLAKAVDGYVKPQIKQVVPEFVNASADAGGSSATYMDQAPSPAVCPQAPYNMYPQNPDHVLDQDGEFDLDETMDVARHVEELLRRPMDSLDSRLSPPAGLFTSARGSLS

Stat5b = Stat5b (Homo sapiens, UniProt P51692); assay: Stat5b luciferase reporter gene assay; assay type: cell-based; details: read-out: IC50, transcriptional activity of Stat5b; PC-3 cells, β-casein-luciferase, hPrl 10 nM 16 h
Sequence of Stat5b (P51692 whole entry, species assumed): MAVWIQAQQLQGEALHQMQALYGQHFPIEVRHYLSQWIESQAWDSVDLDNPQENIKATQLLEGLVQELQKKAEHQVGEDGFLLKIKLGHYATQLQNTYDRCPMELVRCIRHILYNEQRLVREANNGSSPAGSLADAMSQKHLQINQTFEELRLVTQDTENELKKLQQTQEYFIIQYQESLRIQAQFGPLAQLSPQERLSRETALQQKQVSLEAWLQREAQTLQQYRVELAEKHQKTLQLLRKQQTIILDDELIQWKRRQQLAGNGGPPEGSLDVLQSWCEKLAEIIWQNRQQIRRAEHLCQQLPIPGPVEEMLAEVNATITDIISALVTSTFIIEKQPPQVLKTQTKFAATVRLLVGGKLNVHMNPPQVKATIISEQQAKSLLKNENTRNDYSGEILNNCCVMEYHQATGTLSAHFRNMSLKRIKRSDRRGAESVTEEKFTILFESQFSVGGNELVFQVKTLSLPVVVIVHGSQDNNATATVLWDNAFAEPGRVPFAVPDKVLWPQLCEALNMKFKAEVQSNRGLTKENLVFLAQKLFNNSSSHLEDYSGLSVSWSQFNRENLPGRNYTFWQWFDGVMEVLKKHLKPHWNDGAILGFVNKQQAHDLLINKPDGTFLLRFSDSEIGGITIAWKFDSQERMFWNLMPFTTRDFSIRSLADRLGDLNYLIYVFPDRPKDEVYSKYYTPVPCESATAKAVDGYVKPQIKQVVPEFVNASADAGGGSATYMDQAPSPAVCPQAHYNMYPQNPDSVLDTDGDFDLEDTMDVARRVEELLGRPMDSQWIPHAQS

Stat5a/b [3] = target: T2, Stat5a/b (Homo sapiens, UniProt P42229+P51692); assay: Bcr-Abl-driven Stat5a/b phosphorylation in K562 cells, immunoblot; assay type: cell-based; details: 3 h
T2 sequence (P51692 whole entry, one chain of several): as the sequence (P51692 whole entry, species assumed) above

Bcr-Abl = Bcr-Abl (Homo sapiens, UniProt P00519+P11274); assay: Bcr-Abl tyrosine phosphorylation in K562 cells, immunoblot; assay type: cell-based
Stat5a/b [4] = target: Stat5a/b (Mus musculus, UniProt P42230+P42232); assay type: cell-based; details: read-out: IC50, phosphorylation of Stat5a/b; HC-11 cells, 2 h, then hPrl 30 min
Sequence of Stat5a/b (Mus musculus, UniProt P42230+P42232) (P42230 whole entry): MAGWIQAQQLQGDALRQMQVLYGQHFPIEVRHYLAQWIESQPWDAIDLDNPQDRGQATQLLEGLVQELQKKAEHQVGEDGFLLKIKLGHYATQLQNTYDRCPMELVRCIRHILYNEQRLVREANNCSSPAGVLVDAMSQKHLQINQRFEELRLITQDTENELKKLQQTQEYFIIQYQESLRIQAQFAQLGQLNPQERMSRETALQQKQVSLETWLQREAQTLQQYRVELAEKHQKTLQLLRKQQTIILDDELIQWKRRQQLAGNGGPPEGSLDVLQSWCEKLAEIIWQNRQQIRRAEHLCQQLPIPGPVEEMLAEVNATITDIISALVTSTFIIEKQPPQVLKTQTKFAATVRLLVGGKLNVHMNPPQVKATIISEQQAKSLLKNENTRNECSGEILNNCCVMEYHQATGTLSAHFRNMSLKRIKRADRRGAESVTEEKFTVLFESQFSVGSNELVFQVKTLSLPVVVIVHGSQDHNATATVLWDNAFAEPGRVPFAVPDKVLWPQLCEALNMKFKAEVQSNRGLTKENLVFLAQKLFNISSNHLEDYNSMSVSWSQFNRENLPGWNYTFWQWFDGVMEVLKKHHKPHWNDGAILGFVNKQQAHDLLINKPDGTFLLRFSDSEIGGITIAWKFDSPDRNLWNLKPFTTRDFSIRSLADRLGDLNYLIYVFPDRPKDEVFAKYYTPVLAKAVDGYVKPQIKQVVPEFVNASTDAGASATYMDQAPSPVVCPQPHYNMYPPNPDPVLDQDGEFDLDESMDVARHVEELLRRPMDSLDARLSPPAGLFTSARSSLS
Sequence of Stat5a/b (Mus musculus, UniProt P42230+P42232) (P42232 whole entry): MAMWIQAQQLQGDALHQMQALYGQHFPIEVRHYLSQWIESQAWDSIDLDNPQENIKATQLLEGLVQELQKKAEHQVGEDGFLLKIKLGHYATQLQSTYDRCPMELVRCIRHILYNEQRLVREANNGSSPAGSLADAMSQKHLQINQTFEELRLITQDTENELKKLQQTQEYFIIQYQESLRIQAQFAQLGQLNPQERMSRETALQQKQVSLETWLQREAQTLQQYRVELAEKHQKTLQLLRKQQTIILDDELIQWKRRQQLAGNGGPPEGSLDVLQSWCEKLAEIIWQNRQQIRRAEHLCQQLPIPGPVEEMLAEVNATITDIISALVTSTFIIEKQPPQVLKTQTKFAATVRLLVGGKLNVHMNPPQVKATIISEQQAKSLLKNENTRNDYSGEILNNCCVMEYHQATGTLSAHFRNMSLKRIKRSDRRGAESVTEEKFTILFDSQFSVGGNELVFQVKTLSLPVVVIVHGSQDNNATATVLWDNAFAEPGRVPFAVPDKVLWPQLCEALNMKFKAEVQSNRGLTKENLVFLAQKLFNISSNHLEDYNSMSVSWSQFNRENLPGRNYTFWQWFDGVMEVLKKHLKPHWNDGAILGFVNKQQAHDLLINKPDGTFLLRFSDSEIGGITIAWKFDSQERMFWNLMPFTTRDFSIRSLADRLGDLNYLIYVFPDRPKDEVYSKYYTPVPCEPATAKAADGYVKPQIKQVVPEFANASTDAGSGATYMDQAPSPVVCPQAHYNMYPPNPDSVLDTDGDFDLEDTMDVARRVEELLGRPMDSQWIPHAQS

Stat5a/b [5] = target: T2, Stat5a/b; assay: Cell-based immunoassay for tyrosine-phosphorylated Stat5a/b in T47D cells; details: read-out: IC50, phosphorylation of Stat5a/b, 2 h, then hPrl
Jak2 = Jak2 (Homo sapiens, UniProt O60674); assay: Jak2 phosphorylation in CWR22Rv1 cells, immunoprecipitation and immunoblot; assay type: cell-based
Sequence of Jak2 (O60674 whole entry): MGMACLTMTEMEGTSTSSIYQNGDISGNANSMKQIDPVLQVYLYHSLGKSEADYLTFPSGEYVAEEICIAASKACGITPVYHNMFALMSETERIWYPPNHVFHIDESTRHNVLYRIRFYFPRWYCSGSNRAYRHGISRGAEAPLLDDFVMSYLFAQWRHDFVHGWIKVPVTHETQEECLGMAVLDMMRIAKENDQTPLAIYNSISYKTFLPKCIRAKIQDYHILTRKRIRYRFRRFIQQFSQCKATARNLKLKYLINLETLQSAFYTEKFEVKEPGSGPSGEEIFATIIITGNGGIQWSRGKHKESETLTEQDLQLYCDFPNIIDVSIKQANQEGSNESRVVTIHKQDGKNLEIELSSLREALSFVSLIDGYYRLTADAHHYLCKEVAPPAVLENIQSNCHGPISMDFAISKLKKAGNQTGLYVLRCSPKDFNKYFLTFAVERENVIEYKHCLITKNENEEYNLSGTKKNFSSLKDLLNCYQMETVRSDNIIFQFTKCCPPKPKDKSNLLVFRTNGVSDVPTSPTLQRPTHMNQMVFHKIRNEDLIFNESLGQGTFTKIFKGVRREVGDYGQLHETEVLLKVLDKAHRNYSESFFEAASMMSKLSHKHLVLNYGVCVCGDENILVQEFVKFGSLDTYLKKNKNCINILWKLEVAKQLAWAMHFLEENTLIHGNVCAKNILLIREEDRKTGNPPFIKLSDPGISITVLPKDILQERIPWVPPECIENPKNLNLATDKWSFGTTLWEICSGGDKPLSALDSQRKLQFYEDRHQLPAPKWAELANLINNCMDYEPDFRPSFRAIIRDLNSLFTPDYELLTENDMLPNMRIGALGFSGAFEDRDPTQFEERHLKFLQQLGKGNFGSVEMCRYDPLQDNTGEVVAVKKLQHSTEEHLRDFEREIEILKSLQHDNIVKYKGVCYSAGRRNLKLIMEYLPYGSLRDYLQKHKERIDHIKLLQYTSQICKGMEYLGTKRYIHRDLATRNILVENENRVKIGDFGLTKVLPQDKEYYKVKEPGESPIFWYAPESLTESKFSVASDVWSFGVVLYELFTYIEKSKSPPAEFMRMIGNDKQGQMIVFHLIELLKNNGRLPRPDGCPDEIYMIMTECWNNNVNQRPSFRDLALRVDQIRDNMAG

panel of 50 kinases = assay: Kinase activity profiling; assay type: biochemical; details: 1 μM final concentration
Procedure, shortened: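 Split-luciferase binding format, with the test compound first checked for false-positive activity against split-luciferase. Each Cfluc-kinase was co-translated with Fos-Nfluc in rabbit reticulocyte lysate at 30 C for 90 min. Lysate was incubated 30 min at room temperature with DMSO or 1 μM (final) test compound, then 1 h with a kinase-specific probe.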

Stat5a [6] = target: T1, Stat5a; assay: Stat5a dimerization by co-immunoprecipitation in PC-3 cells; assay type: cell-based; details: read-out: IC50, Stat5a dimerization, FLAG- and MYC-tagged Stat5a, hPrl 10 nM 30 min
Stat5a [7] = target: T1, Stat5a; assay: Prl-induced nuclear translocation of Stat5a in PC-3 cells, immunofluorescence; assay type: cell-based; details: 2 h, hPrl 10 nM 30 min
Procedure, shortened: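 PC-3 cells were infected with adenoviral wild-type Stat5a and prolactin receptor (MOI 4), serum-starved, pretreated 2 h with test compound or control compound, and stimulated 30 min with 10 nM prolactin. Fixed cells were stained with rabbit anti-Stat5 pAb (1:200) and fluorescein goat anti-rabbit IgG (1:200).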

Stat5a/b [8] = target: Stat5a/b (Homo sapiens, UniProt P42229); assay: EMSA of Stat5a/b binding to DNA; assay type: cell-based; details: 25 μM, COS-7 cells, compared to Ctrl-treated cells
Procedure, shortened: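 COS-7 cells were transiently co-transfected with Stat5a and prolactin receptor plasmids, then serum-starved 10 h. They were pretreated 2 h with test compound or control compound and stimulated 30 min with 10 nM human prolactin. DNA binding was probed with the beta-casein gene Stat5 response element.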

Stat3 [9] = target: T3, Stat3 (Homo sapiens, UniProt P40763); assay: IL-6-induced Stat3 nuclear translocation in DU145 cells, immunofluorescence; assay type: cell-based; details: IL-6 5 nM, IST5-002 even at 50 μM
T3 sequence (P40763 whole entry): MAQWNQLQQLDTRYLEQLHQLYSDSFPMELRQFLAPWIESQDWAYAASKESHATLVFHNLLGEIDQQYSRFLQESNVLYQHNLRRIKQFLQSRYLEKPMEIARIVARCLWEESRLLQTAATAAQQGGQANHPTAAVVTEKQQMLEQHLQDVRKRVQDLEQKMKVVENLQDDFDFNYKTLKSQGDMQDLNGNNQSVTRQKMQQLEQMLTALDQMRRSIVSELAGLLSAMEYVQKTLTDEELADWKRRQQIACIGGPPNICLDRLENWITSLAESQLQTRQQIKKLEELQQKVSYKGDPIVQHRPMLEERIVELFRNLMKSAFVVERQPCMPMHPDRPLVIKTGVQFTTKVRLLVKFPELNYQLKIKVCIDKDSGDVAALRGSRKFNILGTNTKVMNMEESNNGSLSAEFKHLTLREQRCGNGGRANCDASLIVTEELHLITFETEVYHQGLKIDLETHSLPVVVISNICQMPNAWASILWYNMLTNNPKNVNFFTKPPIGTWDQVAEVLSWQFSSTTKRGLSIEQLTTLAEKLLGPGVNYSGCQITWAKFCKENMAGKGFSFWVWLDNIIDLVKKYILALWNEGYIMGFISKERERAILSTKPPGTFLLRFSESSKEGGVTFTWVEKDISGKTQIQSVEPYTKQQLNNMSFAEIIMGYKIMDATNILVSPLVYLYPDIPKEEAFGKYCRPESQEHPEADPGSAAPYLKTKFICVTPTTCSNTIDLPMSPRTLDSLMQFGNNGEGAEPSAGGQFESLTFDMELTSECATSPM

Stat3 [10] = target: T3, Stat3; assay: Stat3 luciferase reporter assay in LNCaP cells; assay type: cell-based; details: 6.0 μM, IL-6 50 ng/ml 16 h
Procedure, shortened: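 LNCaP cells were co-transfected with Stat3 (0.25 μg), IL-6 receptor (0.25 μg), Stat3-luciferase reporter (0.5 μg) and a normalisation plasmid (0.025 μg). Cells were serum-starved 10 h, pretreated with 6.0 μM test compound or control compound, and stimulated 16 h with 50 ng/ml IL-6. Relative luciferase activity is reported as the mean ± S.E. of three independent experiments run in triplicate.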

Bcl-xL and cyclin D1 = assay: Expression of Stat5a/b target genes cyclin D1 and Bcl-xL in PC cells, immunoblot; assay type: cell-based, human; details: CWR22Rv1 and LNCaP cells, 48 h or 25 μM time course
[11] = system: Stat5a/b target genes in K562 cells; assay: RNA expression profiling of K562 cells; assay type: cell-based; details: 5 μM, 48 h
Procedure, shortened: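 RNA from vehicle- and test compound-treated cells, alongside Stat5a/b-shRNA and scramble-shRNA cells, was profiled in triplicate on Affymetrix Human Gene 1.0 ST arrays. Differential expression versus the matching control used t-tests with false discovery rate correction.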

CWR22Rv1 cells [12] = assay: Dead cell count by trypan blue exclusion, CWR22Rv1; assay type: cell-based, human; details: 25 μM, 24 h
CWR22Rv1 cells [13] = assay: Nucleosomal DNA fragmentation ELISA, CWR22Rv1; assay type: cell-based, human; details: 25 μM, 24 h, CWR22Rv1, parallel wells
caspase-3 = assay: Caspase-3 activation assay, CWR22Rv1; assay type: cell-based, human; details: 12.5 μM, CWR22Rv1, 72 h
Procedure, shortened: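 CWR22Rv1 cells were exposed to 12.5 μM test compound or vehicle for set periods. Caspase-3 was captured with anti-caspase-3 mAb, and its cleavage of AFC substrate was read fluorometrically at 505 nm. In the rescue arm, cells were first infected with adenovirus carrying constitutively active Stat5a (MOI 2).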

LNCaP and CWR22Rv1 cells = assay: Cell cycle analysis of PC cells; assay type: cell-based, human; details: LNCaP and CWR22Rv1, 72 h
Procedure, shortened: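 LNCaP and CWR22Rv1 cells were treated with test compound, vehicle or control compound for up to 72 h. Cells were fixed, stained with propidium iodide plus RNase A, and analysed by flow cytometry in the FL-2 channel.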

CWR22Rv1 cells [14] = assay: Viability of CWR22Rv1 cells after Stat5a/b shRNA or control shRNA, trypan blue; assay type: cell-based, human; details: 12.5 μM, 48 h
[15] = system: A549, CAPAN, T47D, HT1080, HepG2, COS-7, RC170N, CWR22Rv1, K562 cells; assay type: cell-based
[16] = system: CWR22Rv1 xenograft tumors; assay: CWR22Rv1 prostate cancer xenograft tumor growth in nude mice; assay type: in vivo; details: for decrease of nuclear Stat5a/b content in tumors: compared to vehicle (HPC)
Procedure, shortened: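 Castrated male athymic nude mice got 60-day sustained-release DHT pellets 3 days before s.c. flank inoculation of 1.5 × 10⁷ CWR22Rv1 cells in Matrigel (one tumor/mouse). After one week, mice were randomised (10/group) to daily i.p. test compound in 0.3% HPC (25, 50, 100 mg/kg), HPC alone or no treatment for 10 days. Tumors were measured three times weekly; volume = 3.14 × length × width × depth/6. Nuclear Stat5/Stat3 in harvested tumors were compared by mixed-model ANOVA with Bonferroni-adjusted pairwise tests.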

patient-derived PCs = assay: Ex vivo organ explant culture of patient-derived prostate cancers; design: species or system human; details: 7 days ex vivo explant organ culture
Procedure, shortened: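 Patient-derived prostate cancers from radical prostatectomies (n=11, Gleason 7) were grown as explant organ cultures for 7 days with test compound or control compound at set concentrations. A pre-culture zero sample was formalin-fixed for baseline nuclear Stat5a/b. Explants were scored by Stat5a/b immunohistochemistry and TUNEL.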

[17] = system: K562, KCL22 and BV173 cells (parental and imatinib-resistant); assay: Growth of CML cell lines, trypan blue cell counts and colony formation; assay type: cell-based; details: 5 μM, trypan blue exclusion and colony formation assay
[18] = system: CML-blast crisis cell lines; assay: Cell cycle analysis of CML cells; assay type: cell-based; details: 5 μM, 48 h
primary CML cells = assay: Colony formation of primary CML-chronic phase cells from patients; assay type: cell-based, human; details: three CML-chronic phase patients, methylcellulose
PAK1/2 = PAK1/2 (Homo sapiens, UniProt Q13153+Q13177)
[19] = system: SUP-B15, 12878 and 3798 cell lines; assay: Cell viability; details: 48 h, MTT
Stat1 = details: cited from earlier work
Stat5 = details: cited from earlier work
[20] = side-by-side with IST5-002, data not shown

Nc1nc2c(ncn2[C@@H]2O[C@H](COP(=O)(O)O)[C@@H](O)[C@H]2O)c(=O)[nH]1 [GMP]
effect on Stat5a/b activation and transcriptional activity (Stat5a/b [1]; [20]): no effect

Nc1ncnc2c1ncn2[C@@H]1O[C@H](COP(=O)(O)O)[C@@H](O)[C@H]1O [AMP]
effect on Stat5a/b activation and transcriptional activity (Stat5a/b [1]; [20]): no effect

O=P(O)(O)OC[C@H]1O[C@@H](n2cnc3c(NCc4ccccc4)ncnc32)[C@H](O)[C@@H]1O [IST5-002, N6-benzyladenosine-5-monophosphate]
IC50 (Stat5a [2]): 1500 nM
IC50 (Stat5b): 3.5 µM
concentration that blocked Bcr-Abl-induced Stat5a/b phosphorylation (Stat5a/b [3]): 5 µM
Bcr-Abl tyrosine phosphorylation levels (Bcr-Abl): did not affect
IC50 (Stat5a/b [4]): 12 µM
IC50 (Stat5a/b [5]): 24.8 µM
Phosphorylation of Jak2 (Jak2): unaffected
inhibition of kinases in a panel of 50 kinases (panel of 50 kinases): no specific inhibition
IC50 (Stat5a [6]): 11 µM
concentration that abrogated Stat5a nuclear translocation (Stat5a [7]): 15 µM
reduction of binding of Stat5a/b to its DNA target sequence (Stat5a/b [8]): approximately 50%
Stat3 nuclear translocation (Stat3 [9]): no demonstrable effect
transcriptional activity of Stat3 (Stat3 [10]): failed to block
expression of Bcl-xL and cyclin D1 (Bcl-xL and cyclin D1): reduced expression
CISH expression change [11]: −2.3 fold
Cyclin D2 expression change [11]: −2.3 fold
Myc expression change [11]: −1.7 fold
Pim1 expression change [11]: −1.7 fold
Pim2 expression change [11]: −1.7 fold
SOCS3 expression change [11]: −1.3 fold
TRIB2 expression change [11]: −1.4 fold
increase in dead cells (CWR22Rv1 cells [12]): 5 fold
increase of nucleosomal DNA fragmentation (CWR22Rv1 cells [13]): 230%
increase in caspase-3 activation (caspase-3): 3 fold
fraction of dead cells (sub-G1) in cell cycle analysis (LNCaP and CWR22Rv1 cells): increased the fraction of dead cells
viability of CWR22Rv1 cells depleted of Stat5a/b (shStat5a/b) (CWR22Rv1 cells [14]): did not further affect
decrease in the number of viable PC cells expressing control shRNA (CWR22Rv1 cells [14]; CWR22Rv1): 40%
viability of cell lines from other tissues ([15]; A549, CAPAN, T47D, HT1080, HepG2, COS-7): not affected
viability of cells with high Stat5a/b activation ([15]; CWR22Rv1 and K562, side-by-side): suppressed viability
viability of cell lines with low or no Stat5a/b activation ([15]; RC170N normal prostate epithelial cell line, HT1080): did not affect viability
decrease of nuclear Stat5a/b content in tumors ([16]; 25 mg/kg i.p. daily): 60%
decrease of nuclear Stat5a/b content in tumors ([16]; 50 mg/kg i.p. daily): 78%
decrease of nuclear Stat5a/b content in tumors ([16]; 100 mg/kg i.p. daily): 90%
Tumor growth ([16]; 25, 50 or 100 mg/kg i.p. daily, all treatment groups vs control groups): significantly (P<0.001) suppressed
viable tumor cells in xenograft tumors ([16]; IST5-002 groups vs. vehicle): massive loss of viable tumor cells
Intratumor levels of nuclear Stat3 ([16]; any of the doses tested): not altered
patient-derived PCs that responded by extensive loss of viable epithelium (patient-derived PCs): Eight out of 11
concentration at which loss of viable epithelium started (patient-derived PCs; responders): 25 µM
growth of imatinib-sensitive and -resistant CML cells [17]: blocked the growth
apoptosis in cell cycle analysis [18]: increase in apoptosis
number of viable colonies of primary CML cells (primary CML cells): dramatic decrease
activity of PAK1/2 (PAK1/2): no specific inhibition
viability of EBV-immortalized B-cells that express no active Stat5a/b ([19]; 12878, 3798 cell lines): only marginal or no effect
viability of SUP-B15 (Bcr-Abl-driven ALL cell line) [19]: decreased viability

Cc1cc(Nc2nc(N[C@@H](C)c3ncc(F)cn3)ncc2Cl)n[nH]1 [AZD1480, reference compound]
Stat3 nuclear translocation (Stat3 [9]): effectively suppressed

Nc1ncnc2c1ncn2[C@@H]1O[C@@H]2COP(=O)(O)O[C@H]2[C@H]1O [cyclic AMP]
effect on Stat5a/b activation and transcriptional activity (Stat5a/b [1]): no effect

Nc1nc(F)nc2c1ncn2[C@@H]1O[C@H](CO)[C@@H](O)[C@@H]1O [Fludarabine, fludarabine]
Stat1 phosphorylation and activation (Stat1): inhibit
Stat5 activity (Stat5): not affecting
